The values below come from ChEMBL document CHEMBL1149664, “Anthranilamide inhibitors of factor Xa” (2007).

Test [1] addresses Prothrombin (Homo sapiens) (UniProt P00734). In words: Inhibition of human factor 2a. Put shortly:
(§1)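 Values are reported as an apparent association constant (Kassoc) between enzyme and inhibitor, in 10^6 L/mol.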

Test [2] has as its target Coagulation factor X (Homo sapiens) (UniProt P00742). In words: Inhibition of human factor 10a. Put shortly:
as §1

Test [3] concerns Plasma. In words: Anticoagulant potency in human citreated plasma assessed as concentration required to double activated partial thromboplastin time. Format: functional.
The subject of test [4] is Plasma. In words: Anticoagulant potency in human citreated plasma assessed as concentration required to double prothrombin time. In kind it is functional.

The structures appear in SMILES notation.

Sequence of Coagulation factor X (Homo sapiens) (P00742 41-179 limits assumed): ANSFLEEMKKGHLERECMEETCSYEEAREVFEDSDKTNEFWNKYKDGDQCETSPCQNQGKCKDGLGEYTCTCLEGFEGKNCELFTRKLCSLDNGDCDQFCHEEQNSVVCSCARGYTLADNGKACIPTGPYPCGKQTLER
Sequence of Coagulation factor X (Homo sapiens) (P00742 235-488 limits assumed): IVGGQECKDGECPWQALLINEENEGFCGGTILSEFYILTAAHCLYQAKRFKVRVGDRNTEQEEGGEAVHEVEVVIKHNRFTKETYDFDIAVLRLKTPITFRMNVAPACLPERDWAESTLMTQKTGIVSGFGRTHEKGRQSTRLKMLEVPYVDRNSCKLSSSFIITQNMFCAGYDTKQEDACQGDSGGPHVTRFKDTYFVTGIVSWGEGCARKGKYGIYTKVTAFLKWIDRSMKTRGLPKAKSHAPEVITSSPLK

For `NCCCOc1cc(N2CCCCCC2)ccc1C(=O)Nc1ccccc1C(=O)Nc1ccc(Cl)cn1`, the Kapp in test [1] was 25 10^6L/mol; in test [2], 130 10^6L/mol. Further, the values for the Activity with Plasma [3] and in the test on Plasma [4] were 3.1 µM and 2.7 µM, respectively.

As to `CC(C)(C)c1ccc(C(=O)Nc2ccccc2C(=O)Nc2ccc(Cl)cn2)c(OC2CCN(Cc3ccccc3C(=O)O)CC2)c1`, the figures for the Kapp in test [1] and in test [2] were 72 10^6L/mol and 1160 10^6L/mol, respectively. Besides, the Activity in the test on Plasma [3] was found to be 0.57 µM; in the test on Plasma [4], 1 µM.

For `CC(C)(C)c1ccc(C(=O)Nc2ccccc2C(=O)Nc2ccc(Cl)cn2)c(OC2CCN(Cc3ccsc3)CC2)c1`, the Kapp was 23 10^6L/mol in test [1] and 450 10^6L/mol in test [2]. The Activity in the test with Plasma [3] amounted to 14.8 µM; in the test on Plasma [4], 20 µM.

`NCCCOc1cc(N2CC[C@@H](N)C2)ccc1C(=O)Nc1ccccc1C(=O)Nc1ccc(Cl)cn1`: the Kapp in test [1] is 7.3 10^6L/mol; in test [2] it was 874 10^6L/mol. The Activity with Plasma [3] was 0.4 µM; with Plasma [4], 0.45 µM.

As to `CC(C)(C)c1ccc(C(=O)Nc2ccccc2C(=O)Nc2ccc(Cl)cn2)c(OC2CCN(Cc3ncc[nH]3)CC2)c1`, the Kapp in test [1] is 54 10^6L/mol; in test [2], 2160 10^6L/mol. Besides, the Activity in the test on Plasma [3] was found to be 1.8 µM; with Plasma [4], 2.6 µM.

Consider `CC(C)(C)c1ccc(C(=O)Nc2ccccc2C(=O)Nc2ccc(Cl)cn2)c(OC2CCN(Cc3ccccc3)CC2)c1`, for which the values for the Kapp in test [1] and in test [2] were 20 10^6L/mol and 488 10^6L/mol, respectively. Also, the Activity was 28.1 µM in the test on Plasma [3] and 44.6 µM in the test on Plasma [4].

For the compound `COc1ccc(NC(=O)c2ccccc2NC(=O)c2ccc(OC)cc2)cc1`, the Kapp in test [2] was 1 10^6L/mol.

With `CN(C)CC(=O)N1CCC(Oc2cc(C(C)(C)C)ccc2C(=O)Nc2ccccc2C(=O)Nc2ccc(Cl)cn2)CC1`, the Kapp in test [1] was 60 10^6L/mol; in test [2] it was 176 10^6L/mol.

Turning to `COc1ccc(C(=O)Nc2ccccc2C(=O)Nc2ccc(C(C)(C)C)cc2)cc1`, in test [2], the Kapp was 0.03 10^6L/mol.

As for `CN(C)CCCNC(=S)N1CCC(Oc2cc(C(C)(C)C)ccc2C(=O)Nc2ccccc2C(=O)Nc2ccc(Cl)cn2)CC1`, the values for the Kapp in test [1] and in test [2] were 145 10^6L/mol and 170 10^6L/mol, respectively. For the same compound, the Activity in the test with Plasma [3] and with Plasma [4] was 2.9 µM each time.

`COCCN1CCC(Oc2cc(C(C)(C)C)ccc2C(=O)Nc2ccccc2C(=O)Nc2ccc(Cl)cn2)CC1`: the Kapp in test [1] was 24 10^6L/mol; in test [2], 3080 10^6L/mol. Moreover, the Activity in the test with Plasma [3] and in the test on Plasma [4] was 2.1 µM in each case.

Consider `COc1ccc(NC(=O)c2ccccc2NC(=O)c2ccc(C(C)C)cc2)cc1`, for which the Kapp in test [2] is 7 10^6L/mol.

In the case of `COc1ccc(NC(=O)c2ccccc2NC(=O)c2ccc(C(C)(C)C)cc2)cc1`, the Kapp in test [2] is 5 10^6L/mol.

As to `CC(C)(C)c1ccc(C(=O)Nc2ccccc2C(=O)Nc2ccc(Cl)cn2)c(OC2CCN(C(=O)CCC(=O)O)CC2)c1`, the figures for the Kapp in test [1] and in test [2] were 4 10^6L/mol and 714 10^6L/mol, respectively. The Activity with Plasma [3] was 6.1 µM; with Plasma [4], 5.3 µM.

Turning to `CC(C)(C)c1ccc(C(=O)Nc2ccccc2C(=O)Nc2ccc(Cl)cn2)c(OC2CCN(C(=O)Cn3cnnn3)CC2)c1`, the Kapp in test [1] was 134 10^6L/mol; in test [2], 448 10^6L/mol. The Activity was 8 µM in the test with Plasma [3] and 10 µM in the test with Plasma [4].

`CC(C)(C)OC(=O)NCCCOc1cc(C(C)(C)C)ccc1C(=O)Nc1ccccc1C(=O)Nc1ccc(Cl)cn1`: the Kapp in test [1] is 0.2 10^6L/mol; in test [2], 54 10^6L/mol. Also, the Activity in the test on Plasma [3] and in the test with Plasma [4] was >70 µM throughout.

Turning to `CC(C)(C)c1ccc(C(=O)Nc2ccccc2C(=O)Nc2ccc(Cl)cn2)c(O)c1`, the Kapp is 0.02 10^6L/mol in test [1] and 23 10^6L/mol in test [2]. Also, the Activity in the test on Plasma [3] and with Plasma [4] was >100 µM each time.

For the compound `CC(C)(C)c1ccc(C(=O)Nc2ccccc2C(=O)Nc2ccc(Cl)cn2)c(OCC2CCCCN2)c1` (stereo not drawn), the Kapp in test [1] is 67 10^6L/mol; in test [2], 219 10^6L/mol. Besides, the Activity in the test with Plasma [3] and with Plasma [4] was 1.4 µM throughout.

In the case of `NCCCOc1cc(N2CCCC2)ccc1C(=O)Nc1ccccc1C(=O)Nc1ccc(Cl)cn1`, the figures for the Kapp in test [1] and in test [2] were 40 10^6L/mol and 3010 10^6L/mol, respectively. The Activity in the test with Plasma [3] and in the test on Plasma [4] was 0.41 µM throughout.

For `CC(C)(C)c1ccc(C(=O)Nc2ccccc2C(=O)Nc2ccc(Cl)cn2)c(OC2CCN(CC3CC3)CC2)c1`, the Kapp is 37 10^6L/mol in test [1] and 1370 10^6L/mol in test [2]. Moreover, the Activity in the test with Plasma [3] worked out at 2.4 µM; with Plasma [4], 2.5 µM.

As for `CCCN1CCC(Oc2cc(C(C)(C)C)ccc2C(=O)Nc2ccccc2C(=O)Nc2ccc(Cl)cn2)CC1`, the values for the Kapp in test [1] and in test [2] were 30 10^6L/mol and 1940 10^6L/mol, respectively. The Activity in the test on Plasma [3] is 3.1 µM; with Plasma [4], 3.3 µM.

`CC(C)(C)OC(=O)N1CCC(Oc2cc(C(C)(C)C)ccc2C(=O)Nc2ccccc2C(=O)Nc2ccc(Cl)cn2)CC1`: the Kapp in test [1] is 6 10^6L/mol; in test [2], 69 10^6L/mol. For the same compound, the Activity in the test on Plasma [3] was 55 µM; in the test on Plasma [4] it was 64 µM.

In the case of `NCCCOc1cc(N2CCSCC2)ccc1C(=O)Nc1ccccc1C(=O)Nc1ccc(Cl)cn1`, the Kapp in test [1] is 17 10^6L/mol; in test [2], 709 10^6L/mol. The figures for the Activity with Plasma [3] and in the test with Plasma [4] were 0.69 µM and 0.61 µM, respectively.

As to `CC(C)(C)c1ccc(C(=O)Nc2ccccc2C(=O)Nc2ccc(Cl)cn2)c(OC2CCNCC2)c1`, the Kapp in test [1] is 114 10^6L/mol; in test [2], 1110 10^6L/mol. For the same compound, the figures for the Activity with Plasma [3] and with Plasma [4] were 0.85 µM and 0.88 µM, respectively.

Consider `CN1CCCN(c2ccc(C(=O)Nc3ccccc3C(=O)Nc3ccc(Cl)cn3)c(OCCCN)c2)CC1`, for which the Kapp in test [1] was 24 10^6L/mol; in test [2] it was 8970 10^6L/mol. For the same compound, the Activity in the test with Plasma [3] came out at 0.1 µM.

For the compound `NCCCOc1cc(N2CCCCC2)ccc1C(=O)Nc1ccccc1C(=O)Nc1ccc(Cl)cn1`, the Kapp is 17 10^6L/mol in test [1] and 323 10^6L/mol in test [2]. Also, the Activity with Plasma [3] came to 1 µM; in the test on Plasma [4], 0.93 µM.

As to `CC(C)(CN)COc1cc(C(C)(C)C)ccc1C(=O)Nc1ccccc1C(=O)Nc1ccc(Cl)cn1`, the figures for the Kapp in test [1] and in test [2] were 1100 10^6L/mol and 76 10^6L/mol, respectively. The values for the Activity in the test with Plasma [3] and with Plasma [4] were 2 µM and 1.6 µM, respectively.

Take `CC(C)N1CCC(Oc2cc(C(C)(C)C)ccc2C(=O)Nc2ccccc2C(=O)Nc2ccc(Cl)cn2)CC1`: the values for the Kapp in test [1] and in test [2] were 25 10^6L/mol and 3440 10^6L/mol, respectively. Also, the Activity in the test on Plasma [3] came to 1.2 µM; with Plasma [4], 1.8 µM.

Turning to `CN1CCN(c2ccc(C(=O)Nc3ccccc3C(=O)Nc3ccc(Cl)cn3)c(OCCCN)c2)CC1`, the Kapp in test [1] was 2 10^6L/mol; in test [2], 82 10^6L/mol.

`CN1CCC(Oc2cc(C(C)(C)C)ccc2C(=O)Nc2ccccc2C(=O)Nc2ccc(Cl)cn2)CC1`: the Kapp in test [1] was 61 10^6L/mol; in test [2] it was 1630 10^6L/mol. The values for the Activity with Plasma [3] and in the test with Plasma [4] were 0.93 µM and 1.1 µM, respectively.

Turning to `CC(C)(C)c1ccc(C(=O)Nc2ccccc2C(=O)Nc2ccc(Cl)cn2)c(OC2CCN(C(=S)NCc3cccnc3)CC2)c1`, the results for the Kapp in test [1] and in test [2] were 34 10^6L/mol and 733 10^6L/mol, respectively. Also, the Activity with Plasma [3] worked out at 13.4 µM; in the test with Plasma [4], 21.8 µM.

For the compound `CC(C)(C)OC(=O)N1CCCCC1COc1cc(C(C)(C)C)ccc1C(=O)Nc1ccccc1C(=O)Nc1ccc(Cl)cn1` (stereo not drawn), the Kapp in test [1] was 3.9 10^6L/mol; in test [2], 3.1 10^6L/mol. Besides, the Activity with Plasma [3] and in the test with Plasma [4] was >70 µM in each case.

Turning to `NCCCOc1cc(N2CCOCC2)ccc1C(=O)Nc1ccccc1C(=O)Nc1ccc(Cl)cn1`, the Kapp was 5.8 10^6L/mol in test [1] and 516 10^6L/mol in test [2]. Also, the Activity with Plasma [3] is 0.26 µM; in the test on Plasma [4], 0.34 µM.

With `CC(C)(C)c1ccc(C(=O)Nc2ccccc2C(=O)Nc2ccc(Cl)cn2)c(OC2CCN(C(=O)Nc3ccccc3F)CC2)c1`, the Kapp in test [1] was 27 10^6L/mol; in test [2] it was 307 10^6L/mol. The Activity in the test with Plasma [3] worked out at 21.5 µM; with Plasma [4], 30.2 µM.

With `CC(C)(C)c1ccc(C(=O)Nc2ccccc2C(=O)Nc2ccc(Cl)cc2)cc1`, the Kapp in test [2] was 0.5 10^6L/mol.

Turning to `CC(C)(CNC(=O)OC(C)(C)C)COc1cc(C(C)(C)C)ccc1C(=O)Nc1ccccc1C(=O)Nc1ccc(Cl)cn1`, the figures for the Kapp in test [1] and in test [2] were 0.14 10^6L/mol and 2.9 10^6L/mol, respectively. The Activity with Plasma [3] and in the test with Plasma [4] was >70 µM each time.

In the case of `CC(C)(C)c1ccc(C(=O)Nc2ccccc2C(=O)Nc2ccc(Cl)cn2)c(OCCCN)c1`, the results for the Kapp in test [1] and in test [2] were 152 10^6L/mol and 1440 10^6L/mol, respectively. Moreover, the Activity in the test with Plasma [3] is 0.85 µM; in the test with Plasma [4], 0.79 µM.

As for `CC(C)(C)c1ccc(C(=O)Nc2ccccc2C(=O)Nc2ccc(Cl)cn2)cc1`, the Kapp in test [2] was 42 10^6L/mol.

For the compound `Cn1nccc1C(=O)N1CCC(Oc2cc(C(C)(C)C)ccc2C(=O)Nc2ccccc2C(=O)Nc2ccc(Cl)cn2)CC1`, the Kapp was 21 10^6L/mol in test [1] and 513 10^6L/mol in test [2]. Besides, the Activity in the test with Plasma [3] worked out at 5.7 µM; in the test on Plasma [4] it was 7.6 µM.
